From ChEMBL document CHEMBL1914330 (Eur J Med Chem, 2011)
The source made the active and inactive calls. The calls are words filed in the database; no cut-off is given here.

Legend:
[1] = tested on: HeLa; test: Induction of cell cycle arrest at G2/M phase in human HeLa cells assessed as disappearance of Cdc25C expression at 0.25 to 5 uM after 48 hrs by Western blot analysis; format: functional, cell-based
Method in brief: (§1)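 HeLa cells treated for 24 or 48 h were washed in cold PBS and lysed on ice for 30 min. Lysates were cleared at 15,000 × g, run on SDS-PAGE and blotted. Membranes were probed 2 h at room temperature with antibodies to the target protein, then peroxidase secondary and ECL. Blots were reprobed for β-actin as loading control.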

[2] = tested on: HeLa; test: Induction of apoptosis in human HeLa cells assessed as accumulation of necrotic cells after 48 hrs by Annexin-V-FITC/propidium iodide staining-based flow cytometric analysis; format: functional, cell-based
Method in brief: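 HeLa cells treated for 24 or 48 h, then labelled with annexin-V-FITC and PI. Analysed by flow cytometry with excitation at 488 nm and emission at 525 nm (FITC) and 585 nm (PI). Quadrants scored as live, early apoptotic, late apoptotic or necrotic. Mean ± SEM of four independent experiments.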

[3] = tested on: HeLa; test: Induction of apoptosis in human HeLa cells assessed as ROS production at 0.25 to 5 uM after 24 to 48 hrs by hydroethidine-staining-based flow cytometric analysis; format: functional, cell-based
Method in brief: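 HeLa cells treated 24 or 48 h, trypsinized and resuspended in HBSS containing HE (2.5 µM) or H₂DCFDA (0.1 µM). Incubated 10 min at 37 °C, resuspended in HBSS, and ROS read by flow cytometry. Mean ± SEM of three independent experiments.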

[4] = tested on: HeLa; test: Antiproliferative activity against human HeLa cells after 2 days by coulter counter analysis; format: functional, cell-based; settings: 48 h
Method in brief: (§2)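 Cells suspended at 300,000–500,000 cells/mL and mixed 1:1 with diluted compound. Incubated at 37 °C for two days, then counted with a Coulter counter. IC50 is the concentration inhibiting proliferation by 50%, as mean ± SE from dose-response curves of at least three independent experiments.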

[5] = tested on: CCRF-CEM; test: Antiproliferative activity against human CEM cells after 72 hrs by MTT assay; format: functional, cell-based
Method in brief: (§3)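 Cells seeded at 8 × 10³ per well in complete medium and exposed to a range of compound concentrations at 37 °C for 72 h. Viability read by MTT test. IC50 taken as the concentration inhibiting proliferation by 50%.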

[6] = tested on: Mus musculus; test: Toxicity in BALB/c nude mouse xenografted with human HT-29 cells assessed as organism mortality at 100 mg/kg, ip administered 3 times per week for 1 week measured on day 19; format: organism-based; design: dose 100 mg/kg, route intraperitoneal; settings: in vivo, 168 h
Method in brief: (§4)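 HT-29 cells in log phase, suspended at 1 × 10⁷ cells/mL in serum-free RPMI 1640, 0.2 mL injected subcutaneously into the back of nude mice. At about 300 mm³, mice were randomised to vehicle or treatment groups (six per group). The compound was given in DMSO by i.p. injection at 0.01 mL/g body weight. Body weight was recorded on set days; mice were euthanised after 23 days.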

[7] = tested on: Mus musculus; test: Toxicity in nude BALB/c mouse xenografted with human HT-29 cells assessed as organism mortality at 100 mg/kg, ip administered 3 times per week for 1 week measured on day 7; format: organism-based; design: dose 100 mg/kg, route intraperitoneal; settings: in vivo, 168 h; method in brief: as §4
[8] = tested on: CCRF-CEM; test: Antiproliferative activity against human CEM cells after 2 days by coulter counter analysis; format: functional, cell-based; settings: 48 h; method in brief: as §2
[9] = organism: Bos taurus; test: Displacement of [3H]colchicine from bovine brain tubulin at 5 uM by DEAE-cellulose filter method
Method in brief: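 Inhibition of [³H]colchicine binding to bovine brain tubulin. Reaction mixtures held 1 µM tubulin, 5 µM [³H]colchicine and 5 µM test compound.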

[10] = tested on: MOLT-4; test: Antiproliferative activity against human MOLT4 cells after 2 days by coulter counter analysis; format: functional, cell-based; settings: MOLT-4, 48 h
[11] = tested on: LoVo; test: Antiproliferative activity against doxorubicin-resistant human LoVo cells after 72 hrs by MTT assay; format: functional, cell-based; method in brief: as §3
[12] = tested on: CCRF-CEM; test: Ratio of IC50 for vinblastine-resistant human CEM/VBL100 cells to IC50 for human CEM cells; format: functional
[13] = tested on: HeLa; test: Induction of apoptosis in human HeLa cells assessed as caspase-3 activation at 0.25 to 5 uM by flow cytometry; settings: TDE = time-dependent effect
[14] = tested on: HeLa; test: Induction of apoptosis in human HeLa cells assessed as PARP cleavage at 0.25 to 5 uM by Western blot analysis; format: functional, cell-based; settings: TDE = time-dependent effect; method in brief: as §1
[15] = tested on: HeLa; test: Induction of cell cycle arrest at G2/M phase in human HeLa cells assessed as decrease in Cdc2 phosphorylation at Tyr15 at 0.25 to 5 uM after 24 hrs by Western blot analysis; format: functional, cell-based; method in brief: as §1
[16] = tested on: L1210; test: Antiproliferative activity against mouse L1210 cells after 2 days by coulter counter analysis; format: functional, cell-based; settings: L1210, 48 h; method in brief: as §2
[17] = Antiproliferative activity against human taxol-resistant A549-T12 cells after 72 hrs by MTT assay; format: functional, cell-based; settings: A549, 72 h; method in brief: as §3
[18] = tested on: HeLa; test: Induction of cell cycle arrest at G2/M phase in human HeLa cells assessed as increase in cyclin B1 expression at 0.25 to 5 uM after 24 hrs by Western blot analysis; format: functional, cell-based; method in brief: as §1
[19] = tested on: HeLa; test: Effect on Bax protein expression in human HeLa cells at 0.25 to 0.5 uM after 24 to 48 hrs by Western blot analysis; format: functional, cell-based; method in brief: as §1

COc1cc(C(=O)c2sc(N3CCCC3)nc2N)cc(OC)c1OC
Activity [1]: Active | Activity [2]: Active | Activity [3]: Active | IC50 [4]: 340 nM | IC50 [5]: 20 nM | Activity [6]: Toxic | Activity [7]: Toxic | IC50 [8]: 320 nM | inhibition [9]: 67% | IC50 [10]: 260 nM | IC50 [11]: 430 nM | Ratio IC50 [12]: 0.2 | Activity [13]: tde | Activity [14]: tde | Activity [15]: Active | IC50 [16]: 370 nM | IC50 [17]: 160 nM | Activity [18]: Active | Activity [19]: inactive
